Source: PubChem (several laboratories)
Compounds with a hit are over-represented: about 1.8% of the library has one in this group of screens.
MLLE-PAM2 inh – blocks PAM2 peptide binding to the PABP1 MLLE domain | P11940 | GST-MLLE / FITC-PAM2 fluorescence polarization | inhibition, % at 20 µM | 360,000 tested, 0.36% active | AID 588489; in the data active = inhibition above about 35%, passing the limit was not always enough;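 also: plate controls were DMSO wells with GST-MLLE for no effect and wells lacking GST-MLLE protein for full effect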
Target sequence (P11940 whole entry, looked up, the tested form may be a part): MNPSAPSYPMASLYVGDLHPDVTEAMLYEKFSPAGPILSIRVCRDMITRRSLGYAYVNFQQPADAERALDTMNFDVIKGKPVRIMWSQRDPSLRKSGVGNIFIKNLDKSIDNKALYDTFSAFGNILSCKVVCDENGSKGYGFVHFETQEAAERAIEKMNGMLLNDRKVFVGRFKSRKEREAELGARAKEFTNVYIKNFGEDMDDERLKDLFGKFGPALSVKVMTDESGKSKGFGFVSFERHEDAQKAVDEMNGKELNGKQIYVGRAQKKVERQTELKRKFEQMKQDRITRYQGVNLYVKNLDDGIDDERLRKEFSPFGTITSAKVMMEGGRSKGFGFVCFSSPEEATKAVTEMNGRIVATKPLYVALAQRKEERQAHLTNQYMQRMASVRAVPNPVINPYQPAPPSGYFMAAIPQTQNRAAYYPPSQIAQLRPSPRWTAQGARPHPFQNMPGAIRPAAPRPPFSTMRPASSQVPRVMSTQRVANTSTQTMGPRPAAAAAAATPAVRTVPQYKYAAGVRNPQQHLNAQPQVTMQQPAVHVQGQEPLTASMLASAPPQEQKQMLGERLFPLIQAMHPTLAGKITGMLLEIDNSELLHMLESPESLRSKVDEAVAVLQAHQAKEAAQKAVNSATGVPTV
PABP FP inh – PABP-poly(A) binding inhibition; PABP-poly(A) RNA binding, fluorescence polarization; calls only at 35 µM; 290,000 tested, 1% active;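 also: calls also rest on retests at 20 µM and on dose response follow-up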
eIF4E-4G inh – blocks eIF4E binding to eIF4G; P63073+Q04637; 220,000 tested, 0.37% active; TR-FRET eIF4E-eIF4GI(517-606) binding, 2 h; inhibition, % at 21.7 µM;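 active = inhibition above about 30%, limit read from the data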;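 also: 0% = full FRET control wells and 100% = background wells lacking eIF4GI fragment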
HCV core dimer – blocks dimerization of HCV core protein. 300,000 tested, 0.33% active. AID 1899. inhibition, % at 5 µM. TR-FRET GST/Flag-core106 dimerization, 1536-well;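 active = inhibition above the mean of all tested compounds plus 3 SD, set per screening campaign, cut at about 45% in these data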
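System – GST-tagged and Flag-tagged HCV core protein residues 1-106 · Repeats – one well for each compound · Technique – TR-FRET 671 and 617 nm emission · Doses – one concentration, 5 µM, in 0.5% DMSO · Times – 4 h, 22.5 °C incubation · Also added – Eu donor and XL665 acceptor anti-tag antibodies · Measure – percent inhibition of core106 dimerization signal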
SUMO HTRF inh – blocks human SUMOylation mediated by UBC9; HTRF SUMOylation assay, SAE1/SAE2 + UBC9, in vitro; inhibition, % at 35 µM; 290,000 tested, 0.36% active; in the data active = inhibition above about 50%, passing the limit was not always enough; inconclusive = no clear call, values can overlap the other calls
eIF4H inh – inhibitors of RNA binding by human eIF4H. eIF4H fluorescence polarization binding assay. inhibition, % at 35 µM. Q15056. 290,000 tested, 0.94% active;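 also: calls also rest on retests at 20 µM and on dose response follow-up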
Numbers without * were called inactive; i = inactive; ? = inconclusive; · = not tested or not shown; + = active, no number; ! = repeats disagree; [ ] = remark or other dose. Unless noted, no rule for the calls is given here.

SMILES | MLLE-PAM2 inh | PABP FP inh | eIF4E-4G inh | HCV core dimer | SUMO HTRF inh | eIF4H inh
Cc1ccc(OC(=O)N(C)C[C@@H]2OCc3cnnn3CCCC(=O)N([C@@H](C)CO)C[C@@H]2C)cc1 | 10 | · | · | · | · | ·
O=C1NC(=O)N(Cc2ccc(F)cc2)C(=O)/C1=C\C=C\c1ccco1 | -70 | ? | 7 | 13 | 26 | ?
Cc1cc2c(C(C)C)c(O)c(O)c(C=O)c2c(O)c1-c1c(C)cc2c(C(C)C)c(O)c(O)c(C=O)c2c1O | 9 | + | 33*[fluorescence artefact?] | · | 95* | 95
CCN(CC)C(=O)c1ccc(N(Cc2ccccc2)S(C)(=O)=O)cc1 | 9 | i | · | · | 20 | -4
CN(C)c1ccc(C=C2C(=O)NC(=O)NC2=O)cc1[N+](=O)[O-] | 31 | i | -1 | 3 | 4 | 2
O=P1(c2ccccc2)CC=CC1 | -1 | · | · | · | · | ·
CN1CCN(c2nc3ccccn3c(=O)c2C=C2C(=O)N(C)C(=O)N(C)C2=O)CC1 | 2 | + | 5 | 2 | -7 | ?
O=c1[nH]c(=O)n(CCC2=CCCCC2)c(O)c1/C=N/Nc1cccc2ccccc12 | 3 | + | 1 | 25 | 45 | ?
Cc1ccc(-n2c(=O)[nH]c3ccccc3c2=O)cc1[N+](=O)[O-] | -7 | · | · | · | · | ·
C1=C(c2c[nH]c3ccccc23)CCNC1 | · | + | -1 | -12 | 32 | 95*
CCC(=NCc1cccnc1)c1c(O)n(-c2ccccc2)c(=O)[nH]c1=O | 9 | i | 32* | -2 | 12 | 0
COCCCNC(=O)c1c(NC(=O)c2ccccc2Cl)n(Cc2ccccc2)c2nc3ccccc3nc12 | -12 | i | -2 | 2 | 19 | 42*
Cc1ccc(CN2CCC3CCC(C3)C2)c(O)c1 (configuration not stated) | 15 | · | · | · | · | ·
CCCCn1c(N)c(C(=O)NCCN2CCOCC2)c2nc3ccccc3nc21 | -23 | i | 6 | 1 | 44 | -2
Cc1ccc(Sc2ccc(C=C3C(=O)N(C)C(=O)N(C)C3=O)o2)cc1 | 21 | + | -1 | 5 | 24 | ?
O=C1NCN(c2ccccc2)C12CCN(C(c1nnnn1-c1ccc3c(c1)OCCO3)C1CC1)CC2 (configuration not stated) | 8 | · | · | · | · | ·
N/C(=N\N=C/c1ccc(-c2ccc(O)c(C(=O)O)c2)o1)N[N+](=O)[O-] | 8 | + | 33*[fluorescence artefact?] | -25 | 23 | 103*
O=C1NC(=O)N(Cc2ccccc2)C(=O)/C1=C\c1ccco1 | -57 | i | 2 | 3 | 16 | ?
O=C1C=C2c3ccccc3CC(C(=O)O)C2CC1 (configuration not stated) | -9 | · | · | · | · | ·
COc1ccc(OC(=O)N(C)C[C@@H]2OCc3ccccc3-c3c(n(C)c4ccccc34)C(=O)N([C@H](C)CO)C[C@@H]2C)cc1 | -4 | · | · | · | · | ·
COc1cc(/C=C2\C(=O)NC(=O)N(c3ccccc3)C2=O)cc(OC)c1OC | 18 | i | -6 | 0 | 0 | -11
O=C1NC(=O)N(c2ccccc2)C(=O)/C1=C\c1ccc([N+](=O)[O-])s1 | · | ? | 3 | 2 | 55* | ?
COc1ccc(CN2C(=O)NC(=O)/C(=C/c3cc(OC)c(OC)c(OC)c3)C2=O)cc1 | 19 | + | -2 | 1 | 4 | ?
CC(C)(O)C1C2OC(=O)C1C1(O)CC3OC34C(=O)OC2C14C (configuration not stated) | 5 | · | · | · | · | ·
Cc1cc(/C=C2/C(=O)NC(=O)N(Cc3ccco3)C2=O)c(C)n1-c1ccccc1O | -13 | i | 7 | 2 | 23 | 1
SMILES | MLLE-PAM2 inh | PABP FP inh | eIF4E-4G inh | HCV core dimer | SUMO HTRF inh | eIF4H inh
CCCCC(=O)N/N=C/c1c(O)n(Cc2ccco2)c(=O)[nH]c1=O | -35 | + | 0 | -7 | -13 | 86
CCC(C)NC(=O)c1c(N)n(CCCOC)c2nc3ccccc3nc12 (configuration not stated) | 8 | + | 15 | 2 | 101 | 61*
Cc1ccccc1-c1ccc2c(c1)C1c3c(-c4ccccc4)nnn3-c3ccccc3C(=O)N1CC2 (configuration not stated) | 2 | · | · | · | · | ·
Cc1cc(/C=C2\C(=O)NC(=O)N(c3ccc(F)cc3)C2=O)c(C)n1-c1cccc(C(=O)O)c1 | -6 | + | 6 | 6 | 17 | 70
COc1ccc(CN2C(=O)NC(=O)/C(=C/c3ccc(OC)c(OC)c3OC)C2=O)cc1 | 0 | i | 2 | -5 | 3 | 69*
CCCCn1c(NS(=O)(=O)c2ccccc2)c(C(=O)OCC)c2nc3ccccc3nc21 | -4 | + | 6 | 5 | 100* | +
